Only some compounds are listed: those with a hit (about 2.3% of all), similar ones and a draw of the others.
NR2E3 ag-1: agonists of human nuclear receptor NR2E3 | actives 0.12% (n = 320,000) | GST-NR2E3/biotin-RetCOR TR-FRET, 1536-well | AID 2300 | inhibition of corepressor binding, % at 4.78 µM | Q9Y5X4;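 active = percent inhibition above the cutoff of mean plus 3 SD of all tested compounds, set per screening campaign, cut at about 20% in these data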;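 also: 0% = DMSO wells and 100% = biotin wells as full block of FRET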
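System: GST-NR2E3 and biotin-RetCOR proteins; probe or stimulus: 7 nM biotin-RetCOR; doses: compound at 4.8 µM, single dose; schedule: Compound–protein incubation for 5 h at 4 °C; detection: time-resolved FRET; read-out: percent inhibition; controls: biotin wells as high control, 0.6% DMSO wells as low control; format: 1536-well plates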
GalR3 antag: human GalR3 antagonism | O60755 | HEK293 GalR3-CNG cAMP membrane potential fluorescence; galR3 body fused to GalR1 C-terminus | inhibition, % at 3 µM | actives 0.44% (n = 360,000) | AID 651719;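 active = inhibition above the screen-wide average plus 3 SD, cut at about 13% in these data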;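 also: forskolin and galanin both at EC90 stimulate the cells; cAMP rise reported by CNG channel membrane potential dye signal; 0% = forskolin plus galanin with DMSO and 100% = forskolin alone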
Target sequence (O60755 1-299 limits assumed): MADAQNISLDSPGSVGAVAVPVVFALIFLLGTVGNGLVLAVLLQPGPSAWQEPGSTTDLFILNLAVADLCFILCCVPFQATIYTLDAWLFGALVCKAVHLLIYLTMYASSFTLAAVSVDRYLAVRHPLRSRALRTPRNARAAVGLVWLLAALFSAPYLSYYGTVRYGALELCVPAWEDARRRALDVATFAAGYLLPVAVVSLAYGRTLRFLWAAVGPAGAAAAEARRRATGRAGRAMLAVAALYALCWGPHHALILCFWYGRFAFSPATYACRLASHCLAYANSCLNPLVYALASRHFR
CHT allo act: allosteric activators of human choline transporter CHT | Q9GZV3 | CHT-expressing cells, membrane potential dye, choline EC20; active compounds read high; LV-AA mutant CHT in HEK293 cells | B-score at 10 µM | actives 0.49% (n = 310,000);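 active = initial fluorescence not abnormally high and integrated response B-score, plate-corrected, over 3 SD above library mean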
NR2E3 ag-2: human photoreceptor-specific nuclear receptor agonism; actives 0.35% (n = 360,000); AID 602229; CHO-S Gal4-NCOR/VP16-NR2E3 two-hybrid, luciferase; Q9Y5X4; inhibition of corepressor binding, % at 3.98 µM;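 active = inhibition above the mean of all tested compounds plus 3 SD, cut at about 70% in these data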;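 also: 0% = DMSO with NR2E3 transfected cells and 100% = cells lacking NR2E3 construct; higher means lower luciferase signal from less NR2E3 corepressor binding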
CHT block: human CHT choline transport inhibition; actives 0.86% (n = 310,000); Q9GZV3; CHT-expressing cells, membrane potential dye, choline response; active compounds read low; B-score at 10 µM;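 active = B-score over 3 SD under the library average, and starting fluorescence ratio not unusually high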;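 also: choline stimulus applied at its EC90 after an EC20 pre-addition; B-score computed on integrated fluorescence ratio after choline addition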
NR2F2 inh: NR2F2 (human) inhibition, primary screen | P24468 | HEK293T NGFI-A luciferase reporter, luminescence | inhibition, % at 8.6 µM | actives 0.7% (n = 370,000);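 active = inhibition above a per-plate cutoff, mean inhibition of test wells between control levels plus 3 SD, cut at about 38% in these data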;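 also: cells cotransfected with COUP-TFII expression vector driving the NGFI-A reporter; 0% = median of COUP-TF2 test wells and 100% = reporter-only cells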
Target sequence (P24468 whole entry, looked up): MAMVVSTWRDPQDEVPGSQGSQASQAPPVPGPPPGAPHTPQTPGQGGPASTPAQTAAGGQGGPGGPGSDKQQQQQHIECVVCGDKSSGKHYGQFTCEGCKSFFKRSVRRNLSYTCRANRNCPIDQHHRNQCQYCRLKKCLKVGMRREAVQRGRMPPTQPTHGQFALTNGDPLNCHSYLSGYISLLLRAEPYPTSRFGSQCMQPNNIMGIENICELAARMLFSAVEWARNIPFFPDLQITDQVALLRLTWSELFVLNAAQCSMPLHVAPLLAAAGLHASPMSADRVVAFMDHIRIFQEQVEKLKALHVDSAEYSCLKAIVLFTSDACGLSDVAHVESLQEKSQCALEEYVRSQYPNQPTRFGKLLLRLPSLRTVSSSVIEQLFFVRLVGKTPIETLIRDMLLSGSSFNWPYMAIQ
GalR3 conf: GalR3 (human) antagonism, confirmation; shares compounds with GalR3 antag; HEK293 GalR3 CNG cAMP biosensor, membrane potential fluorescence; galR3 fused to GalR1 carboxy tail; challenged with forskolin and galanin at EC90; inhibition, % at 3 µM; actives 59% (n = 1,600); AID 652245;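 active = inhibition above the primary screen's cutoff, the mean inhibition of all screened compounds plus 3 SD, cut at about 13% in these data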;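 also: 0% = forskolin plus galanin and 100% = forskolin alone with DMSO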
CNG parental: acts as nonspecific agonist in parental HEK-CNG cells; shares compounds with GalR3 antag; HEK293-CNG parental cells, cAMP membrane potential fluorescence; normalised: DMSO wells 0%, forskolin wells 100%; activation, % at 3 µM; actives 10% (n = 1,600); in the data active = activation above about 1.3%
Starred values were filed as active, the others as inactive; i = inactive; / = no result given.

SMILES | NR2E3 ag-1 | GalR3 antag | CHT allo act | NR2E3 ag-2 | CHT block | NR2F2 inh | GalR3 conf | CNG parental
O[C@H](COc1cccc(C(F)(F)F)c1)CN1CCC(C(O)(c2ccccc2)c2ccccc2)CC1 | / | / | / | / | / | 2 | / | /
CCOC(=O)CC(N)c1ccc(OC)cc1 (stereo not given) | 0 | 14* | i | 14 | i | 12 | 13* | 0
Brc1ccc(OCCCN2CCOCC2)cc1 | 3 | 16* | i | -29 | i | -4 | 0 | 0
Cc1ccccc1-c1nnn(CC(=O)Nc2ccc3c(c2)OCCO3)n1 | 2 | 16* | i | -25 | i | 1 | 19* | 1
Cc1ccc(C2C3=C(CC(C)(C)CC3=O)N=C3c4ccccc4C(=O)C32)cc1 (stereo not given) | 0 | 15* | i | -27 | i | 8 | 31* | 0
CN(C)CCNC(=O)c1ccccc1 | 0 | 0 | i | -8 | i | -4 | / | /
O=C(COC(=O)C1CCN(c2ccc(C(F)(F)F)cn2)CC1)Nc1ccc(Cl)cc1 | 0 | -1 | i | 13 | i | -5 | / | /
N#CCC[C@@H]1CC[C@]2(CCCN(C(=O)C3CCCCC3)C2)O1 | / | / | / | / | / | -15 | / | /
CSCCCNC(=O)CN1C(=O)C2CCCCN2C(=O)c2ccccc21 (stereo not given) | / | / | / | / | / | -13 | / | /
C=CCNC(=O)CN(C(=O)Cc1ccc(Cl)nc1)c1cccc(Br)c1 | / | / | / | / | / | 9 | / | /
O=C(c1ccc([N+](=O)[O-])s1)N1CCN(c2ccccc2)CC1 | 1 | 50* | i | 21 | i | 17 | -5 | 0
CCC(=O)N/N=C/c1ccc(-c2ccc([N+](=O)[O-])cc2)o1 | 1 | -5 | i | -12 | i | -10 | / | /
C#CC(C)OC(=O)C(C)NC(=O)c1ccccc1 (stereo not given) | 1 | / | i | 4 | i | -3 | 14* | 0
CCOC(=O)C1=C(C)NC(=O)/C1=C\N(C)C | 5 | -3 | i | -1 | i | 2 | / | /
CCC[N+](CC#CCO)(CC#Cc1ccccc1)CCC | -1 | -2 | i | -14 | i | -7 | / | /
Nc1cc(S(=O)(=O)Nc2cc(Cl)ccc2Cl)ccc1N1CCCC1 | 0 | -8 | i | 20 | i | 11 | / | /
N#Cc1ccc(CN2CCN(C(=O)CNC(=O)Cc3cccc4ccccc34)CC2)cc1 | / | 22* | / | 12 | / | 15 | 10 | 0
O=C1CN(C(=O)c2c(F)cccc2F)C(c2ccc(F)cc2)c2cc(Br)ccc2N1 (stereo not given) | 2 | -7 | i | 5 | i | 15 | / | /
CN(C(=O)c1ccc(S(=O)(=O)c2cccc(Cl)c2)c([N+](=O)[O-])c1)C1CCCCC1 | 9 | 22* | i | -14 | i | 3 | -2 | 0
C[C@@H]1CCN(C2CC2)S(=O)(=O)c2c(cccc2N2CCC[C@H]2CO)O1 | / | / | / | / | / | 2 | / | /
Cc1noc(C)c1Cn1nc(C(=O)O)c2ccccc2c1=O | 2 | 19* | i | -7 | i | 2 | 27* | 1
COCCNC(=O)c1cc2cc(Br)cc(Br)c2oc1=O | 2 | -3 | i | 3 | i | 8 | / | /
COc1cc(C2NC(=O)NC(C)=C2C(=O)OCc2ccc(C)cc2)cc(OC)c1O (stereo not given) | 0 | 15* | i | -22 | i | 9 | 14* | 0
COc1ccc(C(=O)Nc2ccc3c(c2)C(=O)N(C)[C@H]2CC[C@H](CC(=O)NCC4CC4)O[C@@H]2CO3)cc1 | / | / | / | / | / | -9 | / | /
CC1Cc2ccccc2N1C(=O)CSc1nnc2n1C(C)(C)Cc1ccccc1-2 (stereo not given) | 2 | -5 | i | -20 | i | 9 | / | /
SMILES | NR2E3 ag-1 | GalR3 antag | CHT allo act | NR2E3 ag-2 | CHT block | NR2F2 inh | GalR3 conf | CNG parental
C[C@H](O)[C@@H]1CN2CCc3c([nH]c4c(-c5ccc6c(c5)OCO6)cccc34)[C@@H]2C[C@@H]1N(C)C(=S)NCCc1ccccc1 | / | / | / | / | / | 13 | / | /
Cc1cc(C)nc(/N=C(\N)Nc2ccc(S(=O)(=O)O)cc2)n1 | / | -4 | / | -7 | / | 8 | / | /
COC(=O)C1CN(Cc2ccc(OC)cc2)CCS(=O)(=O)N1Cc1cn(Cc2ccc(OC)cc2)nn1 (stereo not given) | / | / | / | / | / | 20 | / | /
Cc1nn2c(NCCCN3CCOCC3)c3c(nc2c1-c1ccccc1)CCC3 | -1 | 4 | i | 4 | i | -5 | / | /
COc1ccc(OC)c(S(=O)(=O)N2CCCCC2C(=O)N2CCN(c3ccccn3)CC2)c1 (stereo not given) | 2 | 14* | i | -26 | i | -4 | 4 | 0
CCCC[C@H]1C2CC(OC(=O)Nc3cccc(F)c3)C(C2)[C@H]2CCCCN21 (stereo not given in full) | / | / | / | / | / | 15 | / | /
COC(=O)[C@]12C[C@H](CC(=O)N3CCOCC3)C(=O)N(Cc3ccco3)C1=C[C@H](COCc1ccccc1)O[C@@H]2C | / | / | / | / | / | -29 | / | /
Cc1cccc(NC(=O)c2ccc(Cl)c(S(=O)(=O)N3CCc4ccccc43)c2)n1 | 0 | -2 | / | -30 | / | 19 | / | /
CCCCc1ccc(NC(=O)c2ccc(N(C)S(C)(=O)=O)cc2)cc1 | 2 | 36* | i | 16 | i | 35 | 115* | -1
Cc1nn(-c2ccccc2)c(Cl)c1/C=C(\CC(=O)O)c1nc2ccccc2s1 | 2 | 13* | i | 11 | i | 14 | 3 | 0
COc1ccc(Nc2nc(Cl)nc(NCCO)n2)cc1 | 2 | 20* | i | -2 | i | -3 | -1 | 0
O=C(CNS(=O)(=O)c1cccs1)N1CCN(c2ncccn2)CC1 | / | / | / | / | / | -6 | / | /
COc1ccc(CCNC(=O)c2ccc3ccccc3n2)cc1OC | 6 | -5 | i | -22 | i | 6 | / | /
O=C1CC(=O)Nc2cc(S(=O)(=O)Nc3ccc(F)cc3Cl)ccc2N1 | -3 | 1 | i | -7 | i | 14 | / | /
OC(c1ccccc1)(c1ccccc1)C1CCN(CCCNc2ccc(Cl)cc2Cl)CC1 | / | / | / | / | / | 7 | / | /
CCCOc1cccc(C2C(C(=O)c3ccc(C)o3)=C(O)C(=O)N2c2nc(C)c(C(C)=O)s2)c1 (stereo not given) | 8 | 28* | i | -45 | i | -7 | 13* | 0
CC(C)c1ccc(C(=O)Nc2cc(Cl)ccc2C(=O)O)cc1 | / | / | / | / | / | 7 | / | /

High-throughput results deposited in PubChem BioAssay by several laboratories.
